Results: ChEMBL document CHEMBL1781920, “Synthesis and antimicrobial activity of some new 4-hetarylpyrazole and furo[2,3-c]pyrazole derivatives” (2011)
≈ marks a conversion by molar mass, not a printed value.

Tests used:
Assay type in all cases: functional
[1] = tested on: Bacillus subtilis; assay: Antibacterial activity against Bacillus subtilis ATCC 6633 after 24 hrs by serial dilution method; conditions: ATCC 6633, 24 h
Method in brief: (§1)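 Broth microdilution in Mueller–Hinton broth, run only for compounds giving zones >14 mm in the disk test. DMF stocks were diluted twofold from 500 to 3.125, and about 10⁶ CFU/mL bacteria were added per well. Sealed plates were kept at 37 °C for 24 h in a humid chamber. MIC was taken as the lowest concentration without visible turbidity.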

[2] = tested on: Bacillus thuringiensis; assay: Antibacterial activity against Bacillus thuringiensis ATCC 6051 after 24 hrs by serial dilution method; conditions: ATCC 6051, 24 h; method in brief: as §1
[3] = tested on: Escherichia coli; assay: Antibacterial activity against Escherichia coli ATCC 14169 after 24 hrs by serial dilution method; conditions: ATCC 14169, 24 h; method in brief: as §1
[4] = tested on: Pseudomonas aeruginosa; assay: Antibacterial activity against Pseudomonas aeruginosa ATCC 27853 after 24 hrs by serial dilution method; conditions: ATCC 27853, 24 h; method in brief: as §1
[5] = tested on: Fusarium oxysporum; assay: Antifungal activity against Fusarium oxysporum ATCC 16417 after 48 hrs by serial dilution method; conditions: ATCC 16417, 48 h
Method in brief: (§2)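 MICs were measured by microdilution in Sabouraud liquid medium, for compounds with disk zones >14 mm. DMF stocks were serially diluted twofold across 500–3.125. Sealed plates were incubated at 37 °C for 48 h in a humid chamber. The lowest concentration with no visible turbidity was recorded as the MIC.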

[6] = tested on: Botrytis fabae; assay: Antifungal activity against Botrytis fabae ATCC 14862 after 48 hrs by serial dilution method; conditions: ATCC 14862, 48 h; method in brief: as §2
[7] = tested on: Bacillus subtilis; assay: Antibacterial activity against Bacillus subtilis ATCC 6633 at 1 mg/ml after 24 hrs by agar-diffusion method; conditions: ATCC 6633, 24 h, read-out: IZ
Method in brief: (§3)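 Agar disk diffusion on nutrient agar seeded with about 10⁶ CFU/mL of the test bacterium. Filter-paper disks were impregnated with compound in DMF at 1 mg/mL, two disks per plate, in triplicate. DMF alone served as control. Plates were incubated at 37 °C for 24 h, and the mean inhibition-zone diameter was recorded in mm.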

[8] = tested on: Bacillus thuringiensis; assay: Antibacterial activity against Bacillus thuringiensis ATCC 6051 at 1 mg/ml after 24 hrs by agar-diffusion method; conditions: ATCC 6051, 24 h, read-out: IZ; method in brief: as §3
[9] = tested on: Escherichia coli; assay: Antibacterial activity against Escherichia coli ATCC 14169 at 1 mg/ml after 24 hrs by agar-diffusion method; conditions: ATCC 14169, 24 h, read-out: IZ; method in brief: as §3
[10] = tested on: Pseudomonas aeruginosa; assay: Antibacterial activity against Pseudomonas aeruginosa ATCC 27853 at 1 mg/ml after 24 hrs by agar-diffusion method; conditions: ATCC 27853, 24 h, read-out: IZ; method in brief: as §3
[11] = tested on: Fusarium oxysporum; assay: Antifungal activity against Fusarium oxysporum ATCC 16417 at 1 mg/ml after 48 hrs by agar-diffusion method; conditions: ATCC 16417, 48 h, read-out: IZ
Method in brief: (§4)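 Fungi were seeded at 10⁴ CFU/mL onto nutrient agar plates. Filter-paper disks carried compound dissolved in DMF at 1 mg/mL, two disks per plate, in triplicate, with a DMF-only control. After 48 h incubation at 37 °C, the average diameter of the growth-inhibition zone was read in mm.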

[12] = tested on: Botrytis fabae; assay: Antifungal activity against Botrytis fabae ATCC 14862 at 1 mg/ml after 48 hrs by agar-diffusion method; conditions: ATCC 14862, 48 h, read-out: IZ; method in brief: as §4
[13] = tested on: Bacillus subtilis; assay: Antibacterial activity against Bacillus subtilis ATCC 6633 after 24 hrs by serial dilution method relative to chloramphenicol
[14] = tested on: Bacillus subtilis; assay: Antibacterial activity against Bacillus subtilis ATCC 6633 after 24 hrs by serial dilution method relative to cephalothin
[15] = tested on: Bacillus thuringiensis; assay: Antibacterial activity against Bacillus thuringiensis ATCC 6051 after 24 hrs by serial dilution method relative to chloramphenicol

In the case of `Cc1nn(-c2ccccc2)c2c1/C(=N/c1ccccn1)CO2`, the MIC [1] is reported as 25 µg/mL (≈ 86.1 µM), the MIC [2] is reported as 25 µg/mL (≈ 86.1 µM) and the MIC [3] is reported as 6.25 µg/mL (≈ 21.5 µM). The MIC [4] was 6.25 µg/mL (≈ 21.5 µM), the MIC [5] was 100 µg/mL (≈ 344 µM) and the MIC [6] was 50 µg/mL (≈ 172 µM). It also gave a zone of inhibition at 1000 µg/mL [7] of 26 mm, a zone of inhibition at 1000 µg/mL [8] of 25 mm and a zone of inhibition at 1000 µg/mL [9] of 38 mm. For the same compound, the zone of inhibition at 1000 µg/mL [10] was 15 mm, the zone of inhibition at 1000 µg/mL [11] was 16 mm and the zone of inhibition at 1000 µg/mL [12] was 20 mm.
Compound `Cc1nn(-c2ccccc2)c2c1/C(=N/c1cnccn1)CO2` has an MIC [1] of 12.5 µg/mL (≈ 42.9 µM), an MIC [2] of 100 µg/mL (≈ 343 µM) and an MIC [3] of 50 µg/mL (≈ 172 µM). It also gave an MIC [4] of 100 µg/mL (≈ 343 µM), an MIC [5] of 12.5 µg/mL (≈ 42.9 µM) and an MIC [6] of 100 µg/mL (≈ 343 µM). It also gave a zone of inhibition at 1000 µg/mL [7] of 32 mm, a zone of inhibition at 1000 µg/mL [8] of 15 mm and a zone of inhibition at 1000 µg/mL [9] of 20 mm. For the same compound, the zone of inhibition at 1000 µg/mL [10] was 16 mm, the zone of inhibition at 1000 µg/mL [11] was 31 mm and the zone of inhibition at 1000 µg/mL [12] was 16 mm. For the same compound, the Activity [13] was 25% and the Activity [14] was 50%.
In the case of `Cc1nn(-c2ccccc2)c2c1/C(=N/c1nnc[nH]1)CO2`, the MIC [1] is reported as 6.25 µg/mL (≈ 22.3 µM), the MIC [2] is reported as 6.25 µg/mL (≈ 22.3 µM) and the MIC [3] is reported as 100 µg/mL (≈ 357 µM). It also gave an MIC [4] of 100 µg/mL (≈ 357 µM), an MIC [5] of 100 µg/mL (≈ 357 µM) and an MIC [6] of 50 µg/mL (≈ 178 µM). It also gave a zone of inhibition at 1000 µg/mL [7] of 38 mm, a zone of inhibition at 1000 µg/mL [8] of 38 mm and a zone of inhibition at 1000 µg/mL [9] of 15 mm. For the same compound, the zone of inhibition at 1000 µg/mL [10] was 16 mm, the zone of inhibition at 1000 µg/mL [11] was 15 mm and the zone of inhibition at 1000 µg/mL [12] was 19 mm.
`Cc1nn(-c2ccccc2)c2c1/C(=N/c1nc3ccccc3[nH]1)CO2` showed an MIC [1] of 3.12 µg/mL (≈ 9.49 µM), an MIC [2] of 6.25 µg/mL (≈ 19 µM) and an MIC [3] of 50 µg/mL (≈ 152 µM). For the same compound, the MIC [4] was 50 µg/mL (≈ 152 µM), the MIC [5] was 6.25 µg/mL (≈ 19 µM) and the MIC [6] was 6.25 µg/mL (≈ 19 µM). For the same compound, the zone of inhibition at 1000 µg/mL [7] was 44 mm, the zone of inhibition at 1000 µg/mL [8] was 37 mm and the zone of inhibition at 1000 µg/mL [9] was 19 mm. For the same compound, the zone of inhibition at 1000 µg/mL [10] was 20 mm, the zone of inhibition at 1000 µg/mL [11] was 14 mm and the zone of inhibition at 1000 µg/mL [12] was 37 mm.
`Cc1[nH]n(-c2ccccc2)c(=O)c1-c1cc2c(=O)oc3ccccc3c2o1` gave an MIC [1] of 12.5 µg/mL (≈ 34.9 µM), an MIC [2] of 100 µg/mL (≈ 279 µM) and an MIC [3] of 6.25 µg/mL (≈ 17.4 µM). For the same compound, the MIC [4] was 6.25 µg/mL (≈ 17.4 µM), the MIC [5] was 6.25 µg/mL (≈ 17.4 µM) and the MIC [6] was 6.25 µg/mL (≈ 17.4 µM). For the same compound, the zone of inhibition at 1000 µg/mL [7] was 33 mm, the zone of inhibition at 1000 µg/mL [8] was 15 mm and the zone of inhibition at 1000 µg/mL [9] was 15 mm. It also gave a zone of inhibition at 1000 µg/mL [10] of 38 mm, a zone of inhibition at 1000 µg/mL [11] of 37 mm and a zone of inhibition at 1000 µg/mL [12] of 37 mm. It also gave an Activity [13] of 25% and an Activity [14] of 50%.
`Cc1[nH]n(-c2ccccc2)c(=O)c1C(=O)CN1CCCCC1` showed an MIC [1] of 3.12 µg/mL (≈ 10.4 µM), an MIC [2] of 6.25 µg/mL (≈ 20.9 µM) and an MIC [3] of 50 µg/mL (≈ 167 µM). The MIC [4] was 100 µg/mL (≈ 334 µM), the MIC [5] was 100 µg/mL (≈ 334 µM) and the MIC [6] was 12.5 µg/mL (≈ 41.8 µM). The zone of inhibition at 1000 µg/mL [7] was 43 mm, the zone of inhibition at 1000 µg/mL [8] was 38 mm and the zone of inhibition at 1000 µg/mL [9] was 19 mm. It also gave a zone of inhibition at 1000 µg/mL [10] of 16 mm, a zone of inhibition at 1000 µg/mL [11] of 14 mm and a zone of inhibition at 1000 µg/mL [12] of 31 mm.
With `Cc1[nH]n(-c2ccccc2)c(=O)c1C(=O)c1cc2ccccc2o1` the MIC [1] was 6.25 µg/mL (≈ 19.6 µM), the MIC [2] was 6.25 µg/mL (≈ 19.6 µM) and the MIC [3] was 100 µg/mL (≈ 314 µM). The MIC [4] was 12.5 µg/mL (≈ 39.3 µM), the MIC [5] was 25 µg/mL (≈ 78.5 µM) and the MIC [6] was 50 µg/mL (≈ 157 µM). For the same compound, the zone of inhibition at 1000 µg/mL [7] was 38 mm, the zone of inhibition at 1000 µg/mL [8] was 37 mm and the zone of inhibition at 1000 µg/mL [9] was 15 mm. For the same compound, the zone of inhibition at 1000 µg/mL [10] was 33 mm, the zone of inhibition at 1000 µg/mL [11] was 26 mm and the zone of inhibition at 1000 µg/mL [12] was 19 mm. It also gave an Activity [13] of 50% and an Activity [15] of 50%.
In the case of `Cc1[nH]n(-c2ccccc2)c(=O)c1C(=O)c1oc2ccccc2c1C`, the MIC [1] is reported as 6.25 µg/mL (≈ 18.8 µM), the MIC [2] is reported as 6.25 µg/mL (≈ 18.8 µM) and the MIC [3] is reported as 25 µg/mL (≈ 75.2 µM). For the same compound, the MIC [4] was 50 µg/mL (≈ 150 µM), the MIC [5] was 100 µg/mL (≈ 301 µM) and the MIC [6] was 100 µg/mL (≈ 301 µM). The zone of inhibition at 1000 µg/mL [7] was 37 mm, the zone of inhibition at 1000 µg/mL [8] was 37 mm and the zone of inhibition at 1000 µg/mL [9] was 27 mm. It also gave a zone of inhibition at 1000 µg/mL [10] of 19 mm, a zone of inhibition at 1000 µg/mL [11] of 15 mm and a zone of inhibition at 1000 µg/mL [12] of 15 mm. The Activity [13] was 50% and the Activity [15] was 50%.
